Rows were chosen to be rich in hits. Some 2% of all compounds tested hit in one or more screens of this group.
TROY signal inh – inhibitors of TROY-dependent NF-kB signaling | Q293 LMP1-TROYcd NF-kB luciferase reporter, 4 h | inhibition, % at 10 µM | 360,000 compounds, 0.98% hits;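 active = compounds whose plate-normalised and pattern-corrected inhibition of the luciferase reporter signal at the single screening dose is 50% or more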
HIF activator – HIF pathway transcriptional activation | U2OS HRE-luciferase reporter, luminescence; normalized: DMSO 0%, desferrioxamine 100% | activation, % at 7.5 µM (by protocol) | 300,000 compounds, 0.32% hits | AID 1910;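 active = mean activation of at least 10% of the iron chelator positive control signal, with at least half of replicates also reaching 10%; inconclusive = mean and replicate majority disagree about reaching 10%; inactive = mean and most replicates under 10%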
LMP1 NFkB inh – reduces LMP1-driven NF-kappaB luciferase signal; 350,000 compounds, 0.69% hits; AID 504558; LMP1-induced NF-kappaB luciferase reporter cells, luminescence; inhibition, % at 12.5 µM; in the data active = inhibition above about 41%; inconclusive = no clear call, values can overlap the other calls;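 note: 0% = neutral control wells and 100% = reference inhibitor control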
NR2E3 ag-1 – activates human photoreceptor nuclear receptor NR2E3; inhibition of corepressor binding, % at 4.78 µM; AID 2300; Q9Y5X4; GST-NR2E3/biotin-RetCOR TR-FRET, 1536-well; 320,000 compounds, 0.12% hits;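 active = percent inhibition above the cutoff of mean plus 3 SD of all tested compounds, set per screening campaign, cut at about 20% in these data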;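 note: 0% = DMSO wells and 100% = biotin wells as full block of FRET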
Target sequence (Q9Y5X4 whole entry, looked up): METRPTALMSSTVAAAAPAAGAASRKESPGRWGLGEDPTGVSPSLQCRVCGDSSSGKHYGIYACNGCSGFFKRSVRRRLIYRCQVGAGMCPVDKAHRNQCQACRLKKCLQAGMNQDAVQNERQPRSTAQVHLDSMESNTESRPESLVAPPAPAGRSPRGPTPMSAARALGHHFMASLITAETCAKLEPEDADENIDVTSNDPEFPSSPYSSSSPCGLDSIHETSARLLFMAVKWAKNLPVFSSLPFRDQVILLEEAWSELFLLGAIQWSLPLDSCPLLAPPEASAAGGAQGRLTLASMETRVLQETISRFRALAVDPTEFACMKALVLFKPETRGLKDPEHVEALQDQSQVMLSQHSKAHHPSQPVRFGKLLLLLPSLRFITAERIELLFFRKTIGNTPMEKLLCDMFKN
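Material: NR2E3–RetCOR corepressor complex / Incubation: Compound–protein incubation for 5 h at 4 °C / Dosing: compound at 4.8 µM, single dose / Detection: time-resolved FRET / Benchmarks: high control biotin, low control 0.6% DMSO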
NR2E3 ag-2 – human photoreceptor-specific nuclear receptor agonism; Q9Y5X4; CHO-S Gal4-NCOR/VP16-NR2E3 two-hybrid, luciferase; inhibition of corepressor binding, % at 3.98 µM; 360,000 compounds, 0.35% hits;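 active = inhibition above the mean of all tested compounds plus 3 SD, cut at about 70% in these data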;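 note: 0% = DMSO with NR2E3 transfected cells and 100% = cells lacking NR2E3 construct; higher means lower luciferase signal from less NR2E3 corepressor binding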
* hit, by the source's call; ? = inconclusive; · = no result shown; ! = a repeat was not active.

SMILES	TROY signal inh	HIF activator	LMP1 NFkB inh	NR2E3 ag-1	NR2E3 ag-2
Cc1ccc(NC(=O)CN(C)C(=O)COc2cc(F)ccc2[N+](=O)[O-])cc1	-2	0	11	3	0
O=C(COc1ccccc1Cl)Nc1ccccc1C(=O)N1CCOCC1	-5	1	5	1	-28
CC(C)(C)OC(=O)NCc1n[nH]c(=S)n1C1CC1	-8	0	3	-2	-2
COCCn1c(C)cc(C(=O)COC(=O)c2ccc[nH]c2=O)c1C	59*	-1	38	3	-42
COCCn1c(SCC(=O)Nc2cc(C)on2)nnc1C(C)C	-5	0	-5	4	13
O=C1CC(=O)C(n2cncn2)C(c2cccc(Cl)c2)C1 (configuration not stated)	1	0	-1	0	-9
O=C(Nc1ccc(-c2nc3ccccc3s2)cc1)C1=COCCO1	77*	-3	72*	3	-131
O=C(Nc1ccc(N2CCOCC2)cc1)c1cnsn1	72*	-3	77*	·	-55
COc1ccccc1[C@]1(C)ON(c2ccccc2C(F)(F)F)C1=O	-3	·	73*	-1	-24
CCCCN(CCCC)S(=O)(=O)c1ccc(NC(=O)Cc2cccs2)cc1	51*	0	-10	2	12
O=C(Nc1ccccc1)Nc1cc(Cl)cc(Cl)c1	51*	1	-4	4	20
Cc1ccc(NS(=O)(=O)c2cc(NC(=O)c3ccc4c(c3)NC(=O)CS4)ccc2C)c(C)c1	64*	0	7	1	-9
O=C(NCCCN1CCOCC1)c1cc(-c2cccs2)on1	-58	20*	38	4	-34
O=C(Nc1ccc([N+](=O)[O-])cc1)C1CC1(c1ccccc1)c1ccccc1 (configuration not stated)	70*	0	3	0	-13
CC(Sc1nnc(N)s1)C(=O)NC1CCCCC1C (configuration not stated)	-4	0	5	0	18
CCOc1ccc2nc(NC(=O)C3CCN(S(=O)(=O)c4cnc[nH]4)CC3)sc2c1	3	0	0	4	-42
COc1ccc(N2Cc3cccc(C(=O)NC(C)CCc4ccco4)c3C2=O)cc1 (configuration not stated)	-12	0	47*	2	-42
CCN(CC(=O)NCc1cccs1)S(=O)(=O)c1c(F)cccc1F	3	·	34	0	-14
COc1ccccc1N(CC(=O)NCc1ccccc1C)S(=O)(=O)c1ccc(C)cc1	4	0	-4	1	-21
COc1ccc(CCn2c(=N)c(C(=O)NCc3ccco3)cc3c(=O)n4ccccc4nc32)cc1OC	-4	·	0	·	-50
O=[N+]([O-])c1ccc(-c2nc(-c3cccs3)c(-c3cccs3)[nH]2)cc1	66*	1	-6	0	1
COc1ccc(NC(=O)Cn2nnc(C(=O)Nc3ccc(F)c(Cl)c3)c2N)cc1	15	-1	-4	1	-14
CN(C)c1ccc(-c2csc(C(C)(O)c3ccc(F)c(F)c3)n2)cc1 (configuration not stated)	3	·	·	·	-16
CCOc1cc(C(=O)Nc2cccnc2)cc(OCC)c1OCC	52*	0	0	-1	-25
Cc1cc(=O)[nH]c(SCC(=O)Nc2cccc3ccccc23)c1C#N	52*	0	-1	-2	-2
SMILES	TROY signal inh	HIF activator	LMP1 NFkB inh	NR2E3 ag-1	NR2E3 ag-2
COc1cc(/C=C/C(=O)c2ccc3c(c2)OCCO3)cc(Br)c1OCC(=O)N(C)C	33	25*	28	-3	18
Cc1c(C(=O)NCc2ccc3c(c2)OCCO3)sc(=O)n1Cc1ccc(C(=O)N(C)C)cc1	6	·	·	·	8
Cc1ncc(CO)c(/C=N/NC(=O)c2cc3c(s2)CCCC3)c1O	13	22*	24	-1	-31
N#Cc1c(-c2ccncc2)c2c([nH]c1=S)CCCC2	9	0	-1	3	-6
O=C(O)C1Nc2c(cccc2C(F)(F)F)C2C=CCC12 (configuration not stated)	·	-1	·	·	·
CCCNC(=O)c1cc(-c2ccco2)on1	-45	16*	27	3	-116
O=S(=O)(Nc1ccc(-n2cccc2)cc1)c1ccc(Cl)c(Cl)c1	55*	·	-1	2	13
O=C(Cc1cccc2ccccc12)Nc1ccc(OC(F)F)c(Cl)c1	-6	1	-7	0	-27
CC(=O)c1ccc(OCC(=O)Nc2ccc3c(c2)OCO3)cc1	-19	·	-7	·	-3
O=C(NC1CCCCC1)C(c1cccnc1)N(C(=O)CCl)c1ccc(F)cc1 (configuration not stated)	5	1	76*	1	-16
COc1cc([C@@H]2[C@H]3CN(C)CC=C3C(C#N)=C(N)C2(C#N)C#N)cc2c1OCO2	60*!	0	-10	2	31
COc1ccc(NC(=O)c2ccc3c(c2)C(=O)N(Cc2ccncc2)C3=O)cc1S(N)(=O)=O	5	·	1	·	4
O=C(Nc1nc2cc3c(cc2s1)OCO3)c1ccco1	56*	·	58*	·	-101
Cc1ccc(OC2CCN(C(=O)[C@H]3O[C@@H](n4ccc(N)nc4=O)[C@H](O)[C@@H]3O)CC2)cc1	15	·	·	·	-5
CCCCCc1ccc(OCCCC[n+]2ccccc2)c(CCCCC)c1	37	0	55*	-1	-5
COCC(C)n1c(-c2ccc3c(c2)NC(=O)CO3)csc1=Nc1ccc(OC(F)F)cc1 (configuration not stated)	52*!	-1	16	0	32
COc1ccccc1NC1=C(N2CCCCC2)C(=O)c2ccccc2C1=O	58*	1	4	8	-13
CCOc1cccc(-c2c(C(=O)N/N=C/c3ccco3)nnn2-c2nonc2N)c1	-22	0	-5	-1	14
Cn1nccc1C(=O)Nc1sc2c(c1C#N)CCCC2	-49	3	-10	1	-50
S=C(Nc1ccc(Cl)cc1)c1nc2ccccc2s1	-45	4	-16	0	-41
Cc1cc(=O)[nH]c(NN=Cc2cc(Br)ccc2O)n1	-24	·	56*	·	-12
CC1Cc2ccccc2N1C(=O)COc1ccc2c(c1)OCO2 (configuration not stated)	-61	1	-24	-3	-41
CCN(CC(=O)NCc1ccc(Cl)cc1)C(=O)c1cc(S(=O)(=O)NCc2ccccc2)ccc1C	10	-1	2	-1	17
CCOC(=O)C1(C)CCCN(C(=O)c2cc(F)ccc2C)C1 (configuration not stated)	-12	·	·	·	-10
Brc1ccc(-c2nc(-c3ccccn3)no2)o1	56*	-2	?	-1	-114
O=C(Nc1ccc(-c2nc3cccnc3s2)cc1)C1CCCO1 (configuration not stated)	60*	-2	65*	1	-192

Source: PubChem
